According to ChEMBL document CHEMBL3232844, “Synthesis and structure activity relationships of schweinfurthin indoles” (2014):

Legend:
Assay type in all cases: functional
[1] = Cytotoxicity against human OVCAR4 cells
Method in brief: (§1)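 Tested in a 60-cell-line human tumor panel screen; the read-out is growth inhibition, reported as GI50 for each cell line.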

HOP-62 = assay: Cytotoxicity against human HOP62 cells; method in brief: as §1
T47D = assay: Cytotoxicity against human T47D cells
Method in brief: (§2)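 Cell line run as part of the 60-cell-line screening panel; growth inhibition was reported as a GI50 for each line.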

SK-OV-3 = assay: Cytotoxicity against human SKOV3 cells; method in brief: as §1
MDA-MB-435 = assay: Cytotoxicity against human MDA-MB-435 cells; method in brief: as §1
[2] = Cytotoxicity against human OVCAR3 cells; method in brief: as §1
SF-295 = assay: Cytotoxicity against human SF295 cells; method in brief: as §1
SR = assay: Cytotoxicity against human SR cells; method in brief: as §2
[3] = Cytotoxicity against human HCT15 cells; method in brief: as §1
NCI-H23 = assay: Cytotoxicity against human NCI-H23 cells; method in brief: as §1
KM12 = assay: Cytotoxicity against human KM12 cells; method in brief: as §1
CCRF-CEM = assay: Cytotoxicity against human CCRF-CEM cells
DU-145 = assay: Cytotoxicity against human DU145 cells; method in brief: as §1
MDA-MB-468 = assay: Cytotoxicity against human MDA-MB-468 cells; method in brief: as §1
TK-10 = assay: Cytotoxicity against human TK10 cells; method in brief: as §2
MDA-MB-231 = assay: Cytotoxicity against human MDA-MB-231 cells; method in brief: as §1
HCC 2998 = assay: Cytotoxicity against human HCC2998 cells; method in brief: as §1
K562 = assay: Cytotoxicity against human K562 cells; method in brief: as §1
M14 = assay: Cytotoxicity against human M14 cells; method in brief: as §1
HL-60(TB) = assay: Cytotoxicity against human HL-60(TB) cells
Method in brief: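 Tested within the NCI 60-cell-line screen, with GI50 as the read-out. Values are the average of two independent experiments. The lowest concentration tested was 10 nM.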

NCI-H460 = assay: Cytotoxicity against human NCI-H460 cells; method in brief: as §1
[4] = read-out: pLC50 (the source's name) (converted)

In the case of `COc1cc(/C=C/c2cc(O)c3c(c2)C[C@@H]2C(C)(C)[C@H](O)CC[C@@]2(C)O3)cc2c1ccn2C`, the GI50 ([1]; OVCAR-4) is reported as 8.51 µM, the CC50 ([1]; OVCAR-4, read-out: pLC50 (the source's name) (converted)) is reported as 56.2 µM and the TGI ([1]; OVCAR-4, read-out: pTGI (converted)) is reported as 24 µM. For the same molecule, the GI50 (HOP-62) was 0.0759 µM, the CC50 (HOP-62; [4]) was 26.9 µM and the TGI (HOP-62; read-out: pTGI (converted)) was 4.68 µM. The GI50 (T47D) was 7.41 µM, the CC50 (T47D; [4]) was 63.1 µM and the TGI (T47D; read-out: pTGI (converted)) was 23.4 µM. For the same molecule, the LC50 (SK-OV-3) was 89.1 µM, the TGI (SK-OV-3; read-out: pTGI (converted)) was 35.5 µM and the GI50 (MDA-MB-435) was 0.389 µM. It also gave a CC50 (MDA-MB-435; [4]) of 61.7 µM, a TGI (MDA-MB-435; read-out: pTGI (converted)) of 9.12 µM and a GI50 ([2]; OVCAR-3) of 10.2 µM. The CC50 ([2]; OVCAR-3, read-out: pLC50 (the source's name) (converted)) was 53.7 µM, the TGI ([2]; OVCAR-3, read-out: pTGI (converted)) was 24 µM and the GI50 (SF-295; read-out: GI50) was < 0.012 µM. For the same molecule, the GI50 (SF-295; read-out: pGI50 (converted)) was 0.0209 µM, the CC50 (SF-295; [4]) was 1.95 µM and the TGI (SF-295; read-out: pTGI (converted)) was 0.0437 µM. For the same molecule, the GI50 (SR) was 0.0759 µM, the CC50 (SR; [4]) was 89.1 µM and the TGI (SR; read-out: pTGI (converted)) was 39.8 µM. It also gave a GI50 ([3]; HCT-15) of 2.95 µM, a CC50 ([3]; HCT-15, read-out: pLC50 (the source's name) (converted)) of 33.9 µM and a TGI ([3]; HCT-15, read-out: pTGI (converted)) of 6.76 µM. It also gave a GI50 (NCI-H23) of 1.38 µM, a CC50 (NCI-H23; [4]) of 44.7 µM and a TGI (NCI-H23; read-out: pTGI (converted)) of 15.5 µM. For the same molecule, the GI50 (KM12) was 0.295 µM, the CC50 (KM12; [4]) was 44.7 µM and the TGI (KM12; read-out: pTGI (converted)) was 18.6 µM. The GI50 (CCRF-CEM) was 0.0537 µM, the CC50 (CCRF-CEM; [4]) was 89.1 µM and the TGI (CCRF-CEM; read-out: pTGI (converted)) was 12.3 µM. For the same molecule, the GI50 (DU-145) was 5.62 µM, the LC50 (50% lethal concentration) (DU-145) was 42.7 µM and the TGI (DU-145; read-out: pTGI (converted)) was 19.1 µM. For the same molecule, the GI50 (MDA-MB-468) was 0.871 µM, the LC50 (MDA-MB-468) was 46.8 µM and the TGI (MDA-MB-468; read-out: pTGI (converted)) was 15.1 µM. The GI50 (TK-10) was 9.77 µM, the LC50 (TK-10) was 63.1 µM and the TGI (TK-10; read-out: pTGI (converted)) was 25.1 µM. For the same molecule, the GI50 (MDA-MB-231) was 3.89 µM, the LC50 (MDA-MB-231) was 51.3 µM and the TGI (MDA-MB-231; read-out: pTGI (converted)) was 19.1 µM. It also gave a GI50 (HCC 2998) of 0.214 µM, a CC50 (HCC 2998; [4]) of 45.7 µM and a TGI (HCC 2998; read-out: pTGI (converted)) of 18.6 µM. For the same molecule, the GI50 (K562) was 0.0813 µM, the CC50 (K562; [4]) was 89.1 µM and the TGI (K562; read-out: pTGI (converted)) was 6.31 µM. The GI50 (M14) was 0.759 µM, the CC50 (M14; [4]) was 7.08 µM and the TGI (M14; read-out: pTGI (converted)) was 1.26 µM. The GI50 (HL-60(TB)) was 0.0447 µM, the CC50 (HL-60(TB); [4]) was 89.1 µM and the TGI (HL-60(TB); read-out: pTGI (converted)) was 16.6 µM. It also gave a GI50 (NCI-H460) of 0.309 µM and a CC50 (NCI-H460; [4]) of 89.1 µM.
